# From PubChem BioAssay
# RGS4 inh – inhibitors of human RGS4; B-score at 10 µM; 310,000 compounds, 0.45% hits; AID 463165; HEK293 M3R/RGS4 inducible, Fluo-4 calcium flux; stronger effect = higher value; triggered by carbachol at its EC20; P49798;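 active = B-score, a plate-corrected calcium signal, over three deviations above library mean, with baseline fluorescence within five deviations of library mean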;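 also: RGS4 expression induced by doxycycline in cells with stable M3 receptor; B-score is computed from the integrated fluorescence ratio over baseline after carbachol; higher B-score means a larger calcium signal and so more RGS4 inhibition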
# Target sequence (P49798 whole entry, looked up): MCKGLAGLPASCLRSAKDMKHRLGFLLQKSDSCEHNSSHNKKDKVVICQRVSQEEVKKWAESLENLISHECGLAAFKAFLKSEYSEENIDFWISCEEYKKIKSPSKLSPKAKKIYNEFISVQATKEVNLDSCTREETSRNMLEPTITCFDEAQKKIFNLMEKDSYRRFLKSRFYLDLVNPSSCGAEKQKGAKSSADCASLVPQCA
# MrgX1 PAM – human MrgX1 positive allosteric modulation, primary screen | MrgX1-HEK293, Fluo-4 calcium flux, FDSS; stronger effect = higher value | AID 588675 | Q96LB2 | B-score at 10 µM | 310,000 compounds, 0.63% hits;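 active = plate-corrected calcium response at least 3 library SD above typical, normal starting fluorescence, not activating the receptor alone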;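 also: compound read alongside a low EC10 to EC30 dose of BAM8-22 agonist; peak minus trough fluorescence over baseline measured at the second addition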
# Target sequence (Q96LB2 whole entry, looked up): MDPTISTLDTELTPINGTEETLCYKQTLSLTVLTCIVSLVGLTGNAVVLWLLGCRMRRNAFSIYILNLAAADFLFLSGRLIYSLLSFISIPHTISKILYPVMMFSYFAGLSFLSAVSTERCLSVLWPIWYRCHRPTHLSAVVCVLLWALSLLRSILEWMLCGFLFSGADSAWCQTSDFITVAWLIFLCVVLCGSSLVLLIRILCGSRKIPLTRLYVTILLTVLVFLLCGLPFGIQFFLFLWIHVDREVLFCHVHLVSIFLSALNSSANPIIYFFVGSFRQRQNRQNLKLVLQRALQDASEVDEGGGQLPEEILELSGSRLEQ
# MrgX1 ag – agonists of human MrgX1 receptor. MrgX1-HEK293 cells, Fluo-4 calcium fluorescence, agonist mode; stronger effect = higher value. 310,000 compounds, 0.44% hits. B-score at 10 µM. Q96LB2. AID 588627;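 active = calcium response B-score plate-corrected fluorescence ratio at least 3 library SD, with starting fluorescence B-score inside 5 SD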
#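 System – MrgX1-expressing HEK293 cells · Incubation – cells plated overnight, dye loaded 0.5 h 37 °C, 0.5 h room temperature · Technique – kinetic Fluo-4 NW fluorescence of intracellular calcium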
# RGS4 pot – potentiators or activators of RGS4; HEK293 M3R/inducible RGS4, carbachol calcium flux Fluo4; stronger effect = lower value; B-score at 10 µM; 310,000 compounds, 0.92% hits;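 active = B-score of the integrated calcium signal more than 4 SD below the library mean, with starting fluorescence not abnormally high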;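 also: negative B-score means reduced calcium response which marks RGS4 activation or potentiation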
#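 Assay system: HEK293 FlpIn-TREx cells, stable M3R, doxycycline-inducible RGS4 / Probe or stimulus: carbachol, ECmax concentration / Times: overnight RGS4 induction, 30 min dye load 37 °C, 20 min compound RT / Signal: kinetic calcium fluorescence imaging with Fluo4-AM dye, 2 µM / Measure: Agonist-evoked peak-minus-minimum fluorescence over baseline, integrated ratio, B score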
# MrgX1 antag – blocks BAM8-22 activation of human MrgX1 receptor | MRGX1-HEK293 calcium flux, Fluo-4, BAM8-22 antagonism; stronger effect = lower value | B-score at 10 µM | 310,000 compounds, 1.3% hits | AID 588676;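 active = calcium-response B-score plate-corrected more than 3 library SD below zero, starting fluorescence within 5 deviations, no agonist response on first addition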;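 also: peak minus trough fluorescence over baseline after final BAM8-22 challenge near maximal dose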
# MrgX1 ant reconf – human MrgX1 receptor antagonism, re-confirmation screen; remaining BAM8-22 calcium response % of control (stronger effect = lower value), % at 10 µM; AID 602420; 2,300 compounds, 19% hits; MrgX1-HEK293, BAM8-22 calcium flux, Fluo-4; stronger effect = lower value; shares compounds with MrgX1 antag;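 active = remaining agonist calcium response no higher than 100% minus 3 SD of agonist-only control wells, with starting fluorescence near control levels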;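 also: agonist BAM8-22 given at a near maximal EC90 to ECmax level; peak minus minimum fluorescence divided by baseline after agonist addition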
# HEK293 Ca flux – activity in parental HEK293 cells lacking MrgX1; shares compounds with MrgX1 antag; Fluo-4 calcium fluorescence, FDSS; fluorescence ratio F(max-min)/F0 at 10 µM; 4,000 compounds, 2% hits; AID 624111;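 active = duplicate-averaged calcium fluorescence ratio at least three times the standard deviation of buffer wells, a nonspecific response in parental cells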
# HEK293 Ca counter – MrgX1 allosteric activator counter-screen hit in parental HEK293 cells | shares compounds with MrgX1 antag | parental HEK293 calcium flux, Fluo-4 fluorescence ratio; stronger effect = higher value | fluorescence ratio F(max-min)/F0 at 10 µM | 4,000 compounds, 0.4% hits;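 active = calcium fluorescence ratio, averaged over duplicates, at least 3 SD of the buffer-well ratio, meaning a nonspecific response in receptor-free cells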;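 also: untransfected parental HEK293 lacking MrgX1 used as counterscreen for MrgX1 allosteric activators; fluorescence change taken during the second addition on a kinetic imager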
# HEK293 Ca cntr2 – MrgX1 activator counter-screen hit in parental HEK293 cells; shares compounds with MrgX1 antag; Fluo-4 calcium fluorescence (FDSS); stronger effect = higher value; fluorescence ratio F(max-min)/F0 at 10 µM; 4,000 compounds, 8.7% hits; AID 624115;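 active = calcium fluorescence ratio at least three times the spread of buffer wells, meaning a non-specific response in parental cells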
# A number is an active result; n = inactive; x = no result shown. The list is not random: actives were taken first. Their share in the collection is about 3.5%.
SMILES,RGS4 inh,MrgX1 PAM,MrgX1 ag,RGS4 pot,MrgX1 antag,MrgX1 ant reconf,HEK293 Ca flux,HEK293 Ca counter,HEK293 Ca cntr2
Oc1ccc(C2C=C(c3ccc(F)cc3)Nc3ncnn32)cc1 (centres undefined),n,x,x,n,x,x,x,x,x
Cc1oc(-c2cccc(C(F)(F)F)c2)nc1CN1CCOCC1,n,n,n,n,n,x,x,x,x
O=C1c2cccc3c(N4CCCCC4)ccc(c23)C(=O)N1c1cccc(O)c1,n,n,n,n,-5.2,n,n,n,n
CC(C)S(=O)(=O)c1ccc(C(=O)Nc2ccc(F)cc2F)cn1,n,n,n,n,-5.9,n,n,n,n
CCN(CC)CCN(Cc1cc2cc3c(cc2[nH]c1=O)OCO3)C(=S)NCCCOC,n,n,n,n,n,x,x,x,x
O=C(Nc1ccc(S(=O)(=O)Nc2ccccc2)cc1)c1ccc(CN2CCOCC2)cc1,n,n,n,n,-4.6,79%,n,n,n
COCCCNC(=O)CSc1nc2cc(C(=O)NCCOC)ccc2c(=O)n1Cc1ccc2c(c1)OCO2,n,n,n,n,n,x,x,x,x
CCCCN(C(=O)c1ccc(C)c(S(=O)(=O)N2CCOCC2)c1)c1c(N)n(CCCC)c(=O)[nH]c1=O,n,n,n,n,n,x,x,x,x
Nc1nc(/C=C/c2cccnc2)nc(-c2ccccc2O)n1,n,n,n,n,-4.8,n,n,n,n
O=C(NCc1cccs1)c1ccccc1F,n,n,n,n,-6.2,n,n,n,n
Cc1ccc(CNC(=O)C2CCCN2C(=O)Nc2ccc(C)cc2)cc1 (centres undefined),n,n,n,n,n,x,x,x,x
COc1cc(CN2CCN(C(=O)CC(C)C)CC2)c([N+](=O)[O-])cc1OC,n,n,n,n,n,x,x,x,x
O=C(c1ccc(N2CCN(C(=O)c3cccc(F)c3)CC2)cc1)c1cccc(F)c1,n,n,n,n,-4.6,n,n,n,n
O=c1c2sccc2nc(SCc2cc(=O)n3ccccc3n2)n1Cc1ccccn1,n,n,n,n,n,x,x,x,x
O=C(NCc1cccc(Cl)c1)c1ccc(CS(=O)Cc2ccccc2Cl)o1 (centres undefined),n,n,n,n,n,x,x,x,x
CC(=O)Nc1ccc(NC(=O)CSc2nc(N)c(NC(=O)c3ccccc3F)c(=O)[nH]2)cc1,n,n,n,n,n,x,x,x,x
COc1ccc(S(=O)(=O)N2CCCCC2)cc1C(=O)N1CCCC1,n,n,n,n,-5.6,n,n,n,n
CC(=O)N1CCN(C(=S)Nc2cc(S(=O)(=O)N3CCOCC3)ccc2Cl)CC1,n,n,n,n,n,x,x,x,x
Cc1ccc(C)c(-n2c(SCC(=O)Nc3nonc3C)nnc2-c2ccoc2C)c1,n,n,n,n,-5.4,83%,n,n,n
C=CCSc1nc2c(cnn2-c2ccccc2)c(=O)n1N,n,n,n,n,n,x,x,x,x
Nc1nc(Cl)cc(Nc2ccccc2Cl)n1,n,n,n,n,n,x,x,x,x
COCCNC(=O)C1CC2Cn3c(nc4cc5ccccc5cc43)C2N1C (centres undefined),n,n,n,n,-5.26,n,n,n,n
N=C1/C(=C\c2ccc(Br)o2)C(=O)N=C2SC(CC(=O)N3CCCCC3)=NN12,n,n,n,n,n,x,x,x,x
O=C(CC(NC(=O)c1ccccc1Cl)c1ccccc1)NC1=NCCS1 (centres undefined),n,n,n,n,-6.6,n,n,n,n
Cc1cc(NC(=O)CSc2nc3ccc(Cl)cc3[nH]2)no1,n,n,n,n,n,x,x,x,x
O=C(CSc1nnc(CNC(=O)c2ccc(F)cc2)o1)NCc1ccccc1Cl,n,n,n,n,n,x,x,x,x
N#Cc1cc(-c2ccc(Cl)cc2)cnc1Sc1ccc(F)cc1,n,n,n,n,n,x,x,x,x
